Source: PubChem
In the library only some 4.7% were active in any assay of this set; here they are far more common.
MC4R antagonist = human MC4R antagonism in cAMP assay. P32245. MC4R-expressing cells, MTII-stimulated cAMP, LANCE TR-FRET. inhibition, % at 6.5 µM. 360,000 tested, 0.48% active. AID 540295;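 active means inhibition above its plate's cutoff, the mean of tested wells on that plate plus 3 SD, cut at about 29% in these data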;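 further: 0% = Melanotan II alone and 100% = Melanotan II plus saturating MCL0020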
Target sequence (P32245 whole entry, looked up): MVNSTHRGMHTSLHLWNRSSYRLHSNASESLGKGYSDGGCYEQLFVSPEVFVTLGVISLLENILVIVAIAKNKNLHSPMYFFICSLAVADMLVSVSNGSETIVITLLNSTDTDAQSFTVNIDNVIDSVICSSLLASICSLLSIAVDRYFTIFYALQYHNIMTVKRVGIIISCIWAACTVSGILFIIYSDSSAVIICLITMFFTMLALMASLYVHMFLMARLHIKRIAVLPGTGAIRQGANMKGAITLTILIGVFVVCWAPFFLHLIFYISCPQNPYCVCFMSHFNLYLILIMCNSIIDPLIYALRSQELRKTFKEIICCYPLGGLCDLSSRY
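System: U2OS cells stably expressing human melanocortin 4 receptor (MC4R). Reagent: Melanotan II challenge after compound preincubation. Doses: 6.5 µM. Times: 30-min compound, 1-h challenge, 1-h detection, room temperature. Measured by: TR-FRET with Eu-cAMP and labeled anti-cAMP, 671 nm. Replicates: singlicate.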
AHR activator = human AHR activation | 320,000 tested, 2.5% active | AHR-responsive luciferase reporter cells, luminescence | activation, % at 5 µM | P35869 | AID 2796; in the data active means activation above about 47%;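 further: 0% = vehicle wells and 100% = reference agonist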
MC4R ag barr = activates human MC4R beta-arrestin recruitment; AID 540308; P32245; activation, % at 8.9 µM; U2OS MC4R beta-arrestin complementation, luminescence; percent of melanotan II response, DMSO zero; 360,000 tested, 0.98% active;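 active means activation above a per-plate cutoff, the mean activation of sample wells on that plate plus 3 SD, cut at about 8% in these data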
FXN GAA850 act = frataxin GAA850 promoter activation | HEK293 lucGAA850 FXN promoter luciferase reporter, 24 h; percent of 10 µM SAHA response | activation, % at 6 µM | 360,000 tested, 0.56% active | AID 540364;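 active means activation above the average of all compounds screened plus 3 SD, cutoff fixed separately per campaign, cut at about 7.5% in these data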;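 further: 0% = DMSO wells and 100% = 10 µM SAHA wells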
HTR2A ag = mouse HTR2A agonism via beta-arrestin recruitment | 360,000 tested, 0.66% active | activation, % at 7.6 µM | CHO-K1 mHTR2A beta-arrestin complementation, luminescence; percent of 30 µM serotonin response;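 active means activation above a run cutoff, the mean activation of all tested compounds plus 3 SD, cut at about 14% in these data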;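 further: 0% = plate median of compound wells and 100% = 30 µM serotonin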
cAMP nonselect = counter-screen for MC4R antagonists: nonselective cAMP signaling inhibitors; shares compounds with MC4R antagonist; inhibition, % at 6.5 µM; parental U2OS, forskolin cAMP, LANCE TR-FRET; 1,600 tested, 26% active;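 active means mean inhibition over triplicates above the low-control well mean plus 3 SD, set per campaign, cut at about 13% in these data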;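 further: signal is single emission at 671 nm which falls as cellular cAMP rises; 0% = forskolin-stimulated wells and 100% = buffer without forskolin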
MC4R cAMP antag = human MC4R cAMP antagonism confirmation | shares compounds with MC4R antagonist | MC4R-expressing cells, MTII-stimulated cAMP, TR-FRET | inhibition, % at 6.5 µM | 1,600 tested, 27% active; in the data active means inhibition above about 29%;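 further: 0% = agonist stimulated wells alone and 100% = agonist stimulated wells plus saturating reference antagonist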
GAA30 FXN cntr = activates GAA30 frataxin promoter, counter-screen for GAA850 activators; shares compounds with FXN GAA850 act; 1,900 tested, 66% active; activation, % at 6 µM; AID 588350; HEK293 lucGAA30 FXN promoter luciferase, 24 h; DMSO = 0%, 5 µM ipriflavone = 100%;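 active means mean activation above the mean of solvent-only control wells plus 3 SD, cut at about 22% in these data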;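 further: counterscreen of GAA850 promoter hits where activity marks nonselective or luminescence artifacts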
GAA850 confirm = GAA850 FXN promoter activation confirmation; 1,900 tested, 86% active; shares compounds with FXN GAA850 act; HEK293 lucGAA850 FXN promoter luciferase reporter, 24 h; 100% = activation by SAHA; AID 588351; activation, % at 6 µM;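 active means mean activation above a set limit taken from the primary screen, cut at about 8% in these data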;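 further: 0% = DMSO wells and 100% = 10 µM SAHA wells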
OPRM1 ag = counter-screen for mouse HTR2A agonists: human mu opioid receptor agonists; shares compounds with HTR2A ag; U2OS OPRM1 beta-arrestin PathHunter, luminescence; DMSO 0%, DAMGO 9.3 µM 100%; activation, % at 9.3 µM; 2,300 tested, 5.3% active; AID 624380;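 active means mean activation above the mean of DMSO-only wells plus 3 SD, cut at about 0.5% in these data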
Target sequence (P35372 whole entry, looked up): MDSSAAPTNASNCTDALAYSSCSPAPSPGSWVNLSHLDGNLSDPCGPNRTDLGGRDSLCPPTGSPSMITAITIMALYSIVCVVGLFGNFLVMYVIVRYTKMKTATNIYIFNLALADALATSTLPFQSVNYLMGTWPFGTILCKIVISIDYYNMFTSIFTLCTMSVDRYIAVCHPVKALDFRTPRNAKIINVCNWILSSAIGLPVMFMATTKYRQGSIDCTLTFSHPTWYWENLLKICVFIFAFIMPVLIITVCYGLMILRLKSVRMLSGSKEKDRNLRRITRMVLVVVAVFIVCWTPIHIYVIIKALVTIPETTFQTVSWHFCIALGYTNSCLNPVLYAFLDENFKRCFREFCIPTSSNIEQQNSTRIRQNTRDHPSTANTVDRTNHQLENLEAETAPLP
m5-HT2A ag conf = confirmation of mouse HTR2A serotonin receptor agonists; shares compounds with HTR2A ag; CHO-K1 PathHunter beta-arrestin recruitment, luminescence; DMSO 0%, 30 µM serotonin 100%; activation, % at 7.6 µM; 2,300 tested, 19% active; AID 624381;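 active means mean activation across triplicates above the hit threshold derived in the original primary screen, cut at about 15% in these data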
* hit, by the source's call; . = no result shown; + = active, no number.

SMILES | MC4R antagonist | AHR activator | MC4R ag barr | FXN GAA850 act | HTR2A ag | cAMP nonselect | MC4R cAMP antag | GAA30 FXN cntr | GAA850 confirm | others
O=C(OCc1ccc([N+](=O)[O-])cc1)c1cnc(Cl)c(Cl)c1 | 12 | -1 | -2 | -1 | -6 | . | . | . | .
COc1ccc(CCNC(=O)CN2C(=O)NC(c3ccccc3)(c3ccccc3)C2=O)cc1 | 12 | 4 | -1 | 1 | 0 | . | . | . | .
CCOC(=O)c1c(-c2ccc(F)cc2)csc1NC(=O)CN1C(=O)NC2(CCCCC2C)C1=O (stereo not given) | 32* | 11 | 1 | 13* | -3 | -7 | 6 | 9 | 18*
Cc1cc(-c2ccc(Cl)cc2)n2nc(C)cc2n1 | -11 | 17 | -1 | 2 | 1 | . | . | . | .
C=C(C)Cn1c2ccc(NC(=O)CCc3cccc(Cl)c3)cc2c(=O)n1C | -14 | . | -3 | -4 | -4 | . | . | . | .
COc1ccccc1NC(=O)Nc1nc(CC(=O)NCc2c(F)cccc2F)cs1 | 6 | 22 | -2 | 1 | -5 | . | . | . | .
CC(C)CN1CCN(C(=O)COC(=O)c2ccc(S(C)(=O)=O)c([N+](=O)[O-])c2)CC1 | 31* | . | -1 | 9.7* | -5 | 23* | 41* | 70* | 15*
O=c1[nH]c2cc3ccccc3cc2nc1-c1nnnn1Cc1ccccc1 | . | . | . | . | -2 | . | . | . | .
Cc1cc(Br)ccc1NC(=O)CNC(=O)Cn1ncc(Cl)c(Cl)c1=O | 47* | 4 | -2 | 8.7* | -4 | 29* | 53* | 1 | -16
CCOc1ccc(NS(=O)(=O)c2ccc(C(=O)N(C)CC(=O)Nc3cccc(OC)c3)cc2)cc1 | 7 | . | 1 | -2 | 0 | . | . | . | .
CCC(=O)Nc1ccc(C(=O)Cn2ncc(Cl)c(Cl)c2=O)cc1 | 29* | 3 | 1 | 8.7* | 2 | 22* | 26 | 22* | 11*
Nc1nc(-c2ccccc2)c(CCCNc2ccccc2)c(=O)[nH]1 | -1 | . | -1 | 1 | -9 | . | . | . | .
O=C(COC(=O)COc1cccc(C(F)(F)F)c1)NC1CCS(=O)(=O)C1 (stereo not given) | 5 | -2 | -1 | 0 | 4 | . | . | . | .
O=[N+]([O-])c1cc(S(=O)(=O)C(F)(F)F)ccc1Sc1nc2ccccc2s1 | 56* | 0 | -3 | 13* | 4 | 11 | 43* | -7 | 38*
COc1ccc(-c2cc(-c3nc4ccccn4c3NCc3ccccc3)ccc2OC)cc1 | 37* | -7 | 3 | -13 | 33* | 9 | 34* | . | . | OPRM1 ag=1.4*;m5-HT2A ag conf=29*
CCS(=O)(=O)C1=NN2C(=N)/C(=C\c3ccc(OC(=O)c4ccco4)c(Br)c3)C(=O)N=C2S1 | . | 0 | . | . | . | . | . | . | .
COc1ccc(CNC(=S)Nc2cc(OC)ccc2OC)cc1 | -4 | 6 | 1 | 0 | 2 | . | . | . | .
CCCCNC(=O)C1(C)CCCCN1C(=O)c1ccc2sccc2c1 (stereo not given) | -1 | . | -2 | 0 | -3 | . | . | . | .
Cc1cccc(C)c1NC(=O)c1sc(N)nc1-c1ccccc1 | 30* | 12 | 1 | 1 | 19* | -3 | 5 | . | . | OPRM1 ag=0;m5-HT2A ag conf=-2
CC(C)(C)OC(=O)N1CCC(NC(=O)c2nc[nH]c2C(=O)NCC(=O)OCc2ccccc2)CC1 | 34* | 2 | -1 | -5 | 21* | 9 | 8 | . | . | OPRM1 ag=0;m5-HT2A ag conf=-1
CC1=NNC(=O)/C1=C\c1cn(-c2ccccc2)nc1-c1ccccc1 | 51* | 1 | -4 | 8.0* | 4 | 26* | 57* | -48 | 15*
Cc1c(NC(=O)Cc2ccccc2)cccc1C(=O)NN1C(=O)c2ccccc2C1=O | 1 | -1 | 0 | 2 | 1 | . | . | . | .
CCOC(=O)c1ccc(N=c2sc(C(=O)OC)cc(=O)n2Cc2ccco2)cc1 | 32* | -2 | 1 | 15* | 0 | 10 | 36* | 7 | 35*
COc1ccccc1N1CCN(C2C(=O)Nc3ccccc3-n3nnnc32)CC1 (stereo not given) | . | . | . | . | 6 | . | . | . | .
Cc1ccc(-c2nnc(Nc3ccc4c(c3)OCO4)c3ccccc23)cc1S(N)(=O)=O | 33* | 36 | 2 | -3 | 15* | 6 | 15 | . | . | OPRM1 ag=0;m5-HT2A ag conf=4
SMILES | MC4R antagonist | AHR activator | MC4R ag barr | FXN GAA850 act | HTR2A ag | cAMP nonselect | MC4R cAMP antag | GAA30 FXN cntr | GAA850 confirm | others
CN1CCc2c(sc(/N=C/c3cc(Cl)ccc3O)c2C#N)C1 | 39* | 11 | -1 | -2 | 19* | 1 | 4 | . | . | OPRM1 ag=-1;m5-HT2A ag conf=65*
CC[C@H](C)[C@H]1CNC(=S)N1CC1CCN(CCC(C)C)CC1 | 2 | . | -2 | 0 | -1 | . | . | . | .
CCOc1ccc(C2C(C(=O)c3ccc(C)o3)=C(O)C(=O)N2c2nc(C)c(C(=O)OC)s2)cc1 (stereo not given) | + | 9 | 1 | 7.6* | 10 | 75* | 143* | 33* | 18*
Cc1ccc(/C=C/C(=O)N2CCN(S(=O)(=O)c3ccc(C)c(C)c3)CC2)o1 | 38* | 1 | -1 | 7.6* | -2 | -2 | 7 | 13 | 4
O=C(Cn1ncc(Cl)c(Cl)c1=O)N1CCN(S(=O)(=O)c2ccc3ccccc3c2)CC1 | 50* | -2 | -1 | 9.7* | -1 | 24* | 51* | -63 | 16*
O=C(Cn1ncc(Cl)c(Cl)c1=O)Nc1ccc2c(c1)OCO2 | 37* | 1 | -4 | 11* | 1 | 28* | 66* | 8 | 12*
O=[N+]([O-])c1cc(Cl)ccc1-c1nc(-c2ccccc2)no1 | 7 | 44 | 0 | 5 | 5 | . | . | . | .
